In brackets after ≈: the same amount, converted by molar mass.
Columns and labels:
Format in all cases: functional
Bacillus subtilis [1] = test: Antimicrobial activity against Bacillus subtilis at 1 mg/mL after 24 hrs by agar disc diffusion method; details: read-out: DIZ
Procedure, shortened: (§1)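 Sterile 5 mm filter paper disks were impregnated with test solution in DMF (1 mg/mL) and placed on agar plates seeded with the test organism, in triplicate. Bacteria were incubated at 37 °C for 24 h and fungi for […] (so in the source). The read-out was the average inhibition zone diameter around the disks, in mm.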

Botrytis fabae [2] = test: Antimicrobial activity against Botrytis fabae after 48 hrs by microdilution susceptibility test
Procedure, shortened: (§2)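 MIC was determined by broth microdilution, using Müller–Hinton broth for bacteria and Sabouraud liquid medium for fungi. Stocks were made in DMF and serially diluted twofold. Wells were inoculated at 10⁶ CFU/mL and plates incubated at 36 °C for 24–48 h, with controls included. Only compounds giving agar-diffusion zones >14 mm were tested.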

Fusarium oxysporum [3] = test: Antimicrobial activity against Fusarium oxysporum after 48 hrs by microdilution susceptibility test; procedure, shortened: as §2
Pseudomonas aeruginosa [4] = test: Antimicrobial activity against Pseudomonas aeruginosa after 24 hrs by microdilution susceptibility test; procedure, shortened: as §2
Escherichia coli [5] = test: Antimicrobial activity against Escherichia coli after 24 hrs by microdilution susceptibility test; procedure, shortened: as §2
Bacillus subtilis [6] = test: Antimicrobial activity against Bacillus subtilis after 24 hrs by microdilution susceptibility test; procedure, shortened: as §2
Bacillus thuringiensis [7] = test: Antimicrobial activity against Bacillus thuringiensis after 24 hrs by microdilution susceptibility test; procedure, shortened: as §2
Botrytis fabae [8] = test: Antimicrobial activity against Botrytis fabae at 1 mg/mL […] by agar disc diffusion method; details: read-out: DIZ
Fusarium oxysporum [9] = test: Antimicrobial activity against Fusarium oxysporum at 1 mg/mL after 48 hrs by agar disc diffusion method; details: read-out: DIZ; procedure, shortened: as §1
Pseudomonas aeruginosa [10] = test: Antimicrobial activity against Pseudomonas aeruginosa at 1 mg/mL after 24 hrs by agar disc diffusion method; details: read-out: DIZ; procedure, shortened: as §1
Escherichia coli [11] = test: Antimicrobial activity against Escherichia coli at 1 mg/mL after 24 hrs by agar disc diffusion method; details: read-out: DIZ; procedure, shortened: as §1
Bacillus thuringiensis [12] = test: Antimicrobial activity against Bacillus thuringiensis at 1 mg/mL after 24 hrs by agar disc diffusion method; details: read-out: DIZ; procedure, shortened: as §1

Compound | MIC (Botrytis fabae [2]) | MIC (Fusarium oxysporum [3]) | MIC (Pseudomonas aeruginosa [4]) | MIC (Escherichia coli [5]) | MIC (Bacillus subtilis [6]) | MIC (Bacillus thuringiensis [7]) | zone of inhibition at 1000 µg/mL (Bacillus subtilis [1]) | MBC (Escherichia coli [5]) | MBC (Bacillus subtilis [6]) | zone of inhibition at 1000 µg/mL (Botrytis fabae [8]) | zone of inhibition at 1000 µg/mL (Fusarium oxysporum [9]) | zone of inhibition at 1000 µg/mL (Pseudomonas aeruginosa [10]) | zone of inhibition at 1000 µg/mL (Escherichia coli [11]) | zone of inhibition at 1000 µg/mL (Bacillus thuringiensis [12])
Cc1ccc(-n2nc3[nH]c(=N)c4ccccc4c3n2)cc1 | 50 µg/mL (≈ 182 µM) | 50 µg/mL (≈ 182 µM) | 50 µg/mL (≈ 182 µM) | 50 µg/mL (≈ 182 µM) | 50 µg/mL (≈ 182 µM) | 50 µg/mL (≈ 182 µM) | 30 mm | 200 µg/mL (≈ 726 µM) | 200 µg/mL (≈ 726 µM) | 20 mm | 19 mm | 15 mm | 15 mm | 26 mm
N#CC1c2ccccc2C(=N)C(C#N)(C#N)C1c1ccc(Cl)cc1 (configuration not stated) | 50 µg/mL (≈ 151 µM) | 50 µg/mL (≈ 151 µM) | 100 µg/mL (≈ 302 µM) | 100 µg/mL (≈ 302 µM) | 50 µg/mL (≈ 151 µM) | 50 µg/mL (≈ 151 µM) | 20 mm | 200 µg/mL (≈ 605 µM) | 200 µg/mL (≈ 605 µM) | 26 mm | 20 mm | 31 mm | 33 mm | 33 mm
COc1ccc(C2C(C#N)c3ccccc3C(=N)C2(C#N)C#N)cc1 (configuration not stated) | 100 µg/mL (≈ 306 µM) | 50 µg/mL (≈ 153 µM) | 100 µg/mL (≈ 306 µM) | 100 µg/mL (≈ 306 µM) | 100 µg/mL (≈ 306 µM) | 100 µg/mL (≈ 306 µM) | 15 mm | 200 µg/mL (≈ 613 µM) | 200 µg/mL (≈ 613 µM) | 20 mm | 19 mm | 26 mm | 31 mm | 18 mm
COc1cc(-c2c(C#N)c(N)c3ccccc3c2C#N)cc(OC)c1OC | 50 µg/mL (≈ 139 µM) | 50 µg/mL (≈ 139 µM) | 100 µg/mL (≈ 278 µM) | 100 µg/mL (≈ 278 µM) | 50 µg/mL (≈ 139 µM) | 50 µg/mL (≈ 139 µM) | 26 mm | 200 µg/mL (≈ 557 µM) | 200 µg/mL (≈ 557 µM) | 28 mm | 33 mm | 32 mm | 35 mm | 35 mm
N#C/C(=C\c1ccc(Cl)cc1)c1ccccc1C#N | 100 µg/mL (≈ 378 µM) | 100 µg/mL (≈ 378 µM) | 100 µg/mL (≈ 378 µM) | 100 µg/mL (≈ 378 µM) | 50 µg/mL (≈ 189 µM) | 50 µg/mL (≈ 189 µM) | 21 mm | 200 µg/mL (≈ 756 µM) | 200 µg/mL (≈ 756 µM) | 26 mm | 15 mm | 20 mm | 15 mm | 20 mm

Second part, led by results:

MIC (Botrytis fabae [2]) | MIC (Fusarium oxysporum [3]) | MIC (Pseudomonas aeruginosa [4]) | MIC (Escherichia coli [5]) | MIC (Bacillus subtilis [6]) | MIC (Bacillus thuringiensis [7]) | Compound | zone of inhibition at 1000 µg/mL (Bacillus subtilis [1]) | MBC (Escherichia coli [5]) | MBC (Bacillus subtilis [6]) | zone of inhibition at 1000 µg/mL (Botrytis fabae [8]) | zone of inhibition at 1000 µg/mL (Fusarium oxysporum [9]) | zone of inhibition at 1000 µg/mL (Pseudomonas aeruginosa [10]) | zone of inhibition at 1000 µg/mL (Escherichia coli [11]) | zone of inhibition at 1000 µg/mL (Bacillus thuringiensis [12])
50 µg/mL (≈ 169 µM) | 25 µg/mL (≈ 84.5 µM) | 50 µg/mL (≈ 169 µM) | 50 µg/mL (≈ 169 µM) | 25 µg/mL (≈ 84.5 µM) | 25 µg/mL (≈ 84.5 µM) | N=c1[nH]c2nn(-c3ccc(Cl)cc3)nc2c2ccccc12 | 32 mm | 200 µg/mL (≈ 676 µM) | 200 µg/mL (≈ 676 µM) | 15 mm | 15 mm | 19 mm | 15 mm | 38 mm
25 µg/mL (≈ 85.8 µM) | 25 µg/mL (≈ 85.8 µM) | 50 µg/mL (≈ 172 µM) | 50 µg/mL (≈ 172 µM) | 50 µg/mL (≈ 172 µM) | 50 µg/mL (≈ 172 µM) | COc1ccc(-n2nc3[nH]c(=N)c4ccccc4c3n2)cc1 | 33 mm | 200 µg/mL (≈ 687 µM) | 200 µg/mL (≈ 687 µM) | 15 mm | 19 mm | 15 mm | 19 mm | 35 mm
25 µg/mL (≈ 81.6 µM) | 25 µg/mL (≈ 81.6 µM) | 50 µg/mL (≈ 163 µM) | 25 µg/mL (≈ 81.6 µM) | 50 µg/mL (≈ 163 µM) | 50 µg/mL (≈ 163 µM) | N=c1[nH]c2nn(-c3ccc([N+](=O)[O-])cc3)nc2c2ccccc12 | 38 mm | 200 µg/mL (≈ 653 µM) | 200 µg/mL (≈ 653 µM) | 16 mm | 15 mm | 15 mm | 26 mm | 38 mm

— ChEMBL document CHEMBL2331322, “Synthesis and antimicrobial activity of some new benzo and naphthonitrile derivatives” (2013)
